Experimental data: the EternaBench riboswitch data

System: MS2 coat protein
Assay: apparent Kd, MS2 coat protein; higher = weaker binding; RNA-MaP array; FMN 200 µM where present
Procedure, shortened: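 Stalled E. coli RNA polymerase produced the designs on Illumina sequencing-chip clusters. SNAP-549-labelled MS2 coat protein was added from 0.7 or 1.5 nM, doubling to 3 µM, without and then with constant ligand, in 100 mM Tris-HCl pH 7.5, 80 mM KCl, 4 mM MgCl2, BSA, DTT, yeast tRNA and Tween-20. The apparent Kd is the median of filtered per-cluster fits of green signal normalised to red-channel RNA signal and control-cluster median Fmax.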

[1] = designed as: OFF switch for flavin mononucleotide, no ligand
[2] = ligand present: flavin mononucleotide, designed as: OFF switch for flavin mononucleotide
[3] = designed as: ON switch for flavin mononucleotide, no ligand
[4] = ligand present: flavin mononucleotide, designed as: ON switch for flavin mononucleotide

Sequence	apparent Kd [1]	apparent Kd [2]	apparent Kd [3]	apparent Kd [4]
GCAGGAUAAGUCAGGAUAUACCUAUGGAUACAUAGGUAGAAGGGACAUGAGGAUCACCCAUGUGCCUCGCCUGC	0.0145 µM	0.0374 µM		
CUAGACUGAUCAGGAUAUCAUCGCGUGGUGUAUCCCUGUGAUUACAUGAGGAUCACCCAUGUGCAUGAGAAGGGAUUACUAUGU	0.0547 µM	0.03 µM		
GACUUCUCUGAGGAUAUUGCAUCAUACGAUUUAUAAGAAGGCAGAACAUGAGGAUCACCCAUGUGGGUUUCUAG	0.059 µM	0.108 µM		
GUCAGCUCGUGAGGAUAUACAUGUGCUGGAUACAGCACUAAUUAAUUCACAUGAGGAUCACCCAUGUAGAAGGCACGAGCUGAU	0.0161 µM	0.0188 µM		
ACCCAUGUCCAAGGAUAUGUACUCACAUGAGGAUCACCCAUGUAAAAGGGAGCAGAAGGUGGUACAUGUUAGAGAAUAAUAAAC			0.129 µM	0.0114 µM
GAUGAGGUAGGAUAUACGAGAAGAUAGGGUAGAUAGAUAACACAUGAGGAUCACCCAUGUAGAAGGACCAGUAG	0.0345 µM	0.0798 µM		
GAUCUGGCAGGAUAUACAUGAGGAUCACCCAUGUGCGAGCUAGCGAAAGCUAGCUCAGGUAGAAGGGUCAGAUC	0.0127 µM	0.0155 µM		
UGUGCGUAUGUGAGGAUAUGCUGGUCCUUGGCUCGGCAGAAGGCACAUGAGGAUCACCCAUGUGGUGUCGUACU	0.108 µM	0.104 µM		
GAUCAACAUGAGGAUCACCCAUGUGAGGAUAUGAUACUAUGUACUUCGGUACAUAGUAUCAGAAGGCAUAUGAA	0.0567 µM	0.0985 µM		
GAGCACUGAUAAUAAUGUAGAAAUACAUGAGGAUCACCCAUGUAGGAUAUCGUCAGGAAUACUGACGAGAAGGACAUACAGUGC	0.0157 µM	0.0255 µM		
AUCAGCACGUGAGGAUAUGCGUCACUGCGAAAGCAGUACGGUAAGAUCACAUGAGGAUCACCCAUGUAGAAGGCACGAGCUGAU	0.0166 µM	0.0381 µM		
UUCGUGCAGCUUUGCUGUACGCGUACAUGAGGAUCACCCAUGUAGGAUAUGGUAGGCAAAGUUUACUAGAAGGAUAUAGUGAUC	0.0132 µM	0.0143 µM		
UUUAUAAAUUAGAAGGCGAGAUGAAUUACAAUAGACAUGAGGAUCACCCAUGUGUACCCAUGUCUUGAGGAUAUAGUCAUAUAU			0.132 µM	0.048 µM
GCAUCCAAAGUGAGGAUAUACCUCUGGAUACAGAGGUAGAAGGCACAUGAGGAUCACCCAUGUUACUAGGAUGC	0.0129 µM	0.017 µM		
AUUUAUUUACAGAAGGAGUAUGAUAAUGUUUUACUAGGAUAUGUAUACAUGAGGAUCACCCAUGUUAUUAUAGGUUUUUUAUGU	0.0103 µM	0.00708 µM		
GCUAUCGGGUGAGGAUAUAUAAUUGUGAUUAAAAUAGAAGGCAUCUCAGAAGACAUGAGGAUCACCCAUGUAGUUAAGAUGGCA			0.0238 µM	0.0201 µM
GAUAGGACAGAGAAGGACGUAGCUAGAGAUACUAGCAUAAAGGUCCAAACAUGAGGAUCACCCAUGUAGGAUAUCUGUCCUAUC	0.00647 µM	0.00692 µM		
GGGUGGCGUAGAGGAUAUGUGGUACAUGAGGAUCACCCAUGUGCAUAUGAUGUUCGUGUGUCAUCAUAGAAGGCUACGUCGCUA			0.132 µM	0.0629 µM
UAGACCGAUGUUAGGAUAUCUGGUCGAGAAAGAAAAGAGAAGGAACAUGAGGAUCACCCAUGUACCCGGGUAAC	0.015 µM	0.0192 µM		
AGAAAAGCAGGAUAUAUCCGGGAUAACAUGAGGAUCACCCAUGUGACCGCUUGAUAUCCUAUAGAAGGGCUUAAGA	0.0244 µM	0.0512 µM		
CAUGUGAGCGAGGAUAUUUUACGGGAAACUUUCAGAGAAGGCGCUACAUGAGGAUCACCCAUGUCCGUCAGUCC	0.0417 µM	0.0948 µM		
GCUGACGAUGUAGGAUAUCAGUAUAAUAAAUACUGAGAAGGACAUGAGGAUCACCCAUGUAAUAAACGUCAGCAGAGGAAACUC	0.0162 µM	0.0226 µM		
GCUGCUCAUGAGAAGGCGAUCAUGAAACAUGAUCGAGGAUAUCAUGUAAACAUGAGGAUCACCCAUGUAUGGGUAUUAUGCAGC			0.117 µM	0.0405 µM
AAUUGACACGUAGGAUAUCGCUCUUAAUUAACACGAGAAGGACGUACAUGAGGAUCACCCAUGUUAAAUGGUGUAGUUUAGUUG	0.0455 µM	0.123 µM		

Sequence	apparent Kd [1]	apparent Kd [2]	apparent Kd [3]	apparent Kd [4]
GGUGCGUCUGUGAGGAUAUGCUGGUCCUUGGCUCGGCAGAAGGCACAUGAGGAUCACCCAUGUGGUGUCGUGCC	0.0185 µM	0.0346 µM		
GGACGUCACAUCUACAUGAGGAUCACCCAUGUCGAAAGACAUGAGGAUAUGCAUCCUAAUUGGAUGCAGAAGGCAUGGACGUCC			0.667 µM	0.0697 µM
UGUCGGAGCAGAGGAUAUUACAUGAGGAUCACCCAUGUAUGAACCAAUAGCUGGAAACAACAAUGUAAGAAGGCUGCUCCGACA	0.00722 µM	0.0388 µM		
GAGAGAGGGUGAGGAUAUUCAGUAAUAAUGAUAGAAGAAGGCACAGACAUGAGGAUCACCCAUGUGGGAAUAAUCCAGAGAGAG			0.182 µM	0.207 µM
GUGUAGAUAGCAGGAUAUCUAUUUCCUACAUGAGGAUCACCCAUGUAGAUGAUCACCCAUGUAAAGGAGAAGGGCUAUCUAUAC			0.367 µM	0.165 µM
GGGCCGUAGUAGAAGGGAUAUACGUUAGGUAUAUCAGGAUAUACAUGAGGAUCACCCAUGUUCUAACAGUGAUAGUCCUCCCUU	0.0155 µM	0.0331 µM		
CCUAAGGAGGCAGGAUAUAGUGUGGUGGCCGGGCUCCCACGGCGAGCGGCACUAGAAGGGUCACUACAUGAGGAUCACCCAUGU			0.0733 µM	0.03 µM
CUCGUGUGAGGAUAUUCGGGCGGGCUCGUUUGGGUUUGUUUGGAGAAGGUACAUGAGGAUCACCCAUGUGCUGG	0.051 µM	0.175 µM		
GGGCCCGGAGGAUAUACAAUGGGCCCGGGAAACCGGGUUUUACAUGAGGAUCACCCAUGUAGAAGGCCGGGUUU	0.0145 µM	0.0154 µM		
UUAAUAAUACAAGGAUAUCUAUUGUUCUUUCGACAUACAUGAGGAUCACCCAUGUUAAUAUAUAUAGAGAAGGUGUAUUUUCAG			0.028 µM	0.0245 µM
GCGGGCAGCACAGGAUAUGUGACGUACAUGAGGAUCACCCAUGUGCGAAUGGCAGAAGGGUGAGGCCUCGGUGACCGAUUUCCG			0.016 µM	0.00559 µM
GCGGAACAUGAGGAUCACCCAUGUAUCCCAAAUAUGGACUCACAGGAUAUCCCGAGUUGCCAGUGGGAGAAGGGUGACUCCAGA			0.0142 µM	0.00655 µM
GUCAGCUCGUGAGGAUAUACAACACUGAUUCGGCAGUGUAUUAAGAUCACAUGAGGAUCACCCAUGUAGAAGGCACGAGCUGAU	0.0172 µM	0.275 µM		
UUGGUUGUCGUAGGAUAUGUAGGAUAUUCCUACAUGAGGAUCACCCAUGUUCGCAUGGAAGAAGGACAGAAGGACGAUGACCAC			0.85 µM	0.00919 µM
GGAAAUCGUGUAGGAUAUGCAUGGCGAAGCUACGCAGAAGGACAUGAGGAUCACCCAUGUUAUAGCGUCCGAGAAAGGAUGCAA	0.011 µM	0.0674 µM		
GUUUACGUGGAAGGAUAUACAUUUGACAUCCUGAUGCGCGCAAUACCCACAUGAGGAUCACCCAUGUAGAAGGUCUGCGAAAGA	0.0146 µM	0.0184 µM		
CCGCGGCGUGCAGGAUAUGUUACGAUACCUCGGACAGAAGGGCACAUGAGGAUCACCCAUGUAAUAUAUAUGGAACAUAUAUAG	0.0338 µM	0.0533 µM		
AAACAUGUCCGAGGAUAUCUAGAAACAUUUUUAAGAGAAGGCGGACAUGAGGAUCACCCAUGUCUCUCCUCAUCAAAUCCAAGU	0.0156 µM	0.068 µM		
UUCAGCUCGUGAGGAUAUACAUGUGCUGGAAACAGCACUAUUAAGAUCACAUGAGGAUCACCCAUGUAGAAGGCACGAGCUGAG	0.048 µM	0.585 µM		
GGACGUCUCAUUAACAUGAGGAUCACCCAUGUCAAAAGACAUGAGGAUAUGGUUCCUAAUUGGAACCAGAAGGCAUGGACGUCC			0.853 µM	0.0678 µM
GAAUGGGUAGAAGGACAUGAGGAUCACCCAUGUAGUGUGACUAAGGAUAUUAGAGAAGAUUGACGUAAGAAGGUAGAUGUGAGG	0.134 µM	0.117 µM		
GGAUGAUUAAUAGGAUAUUAUUUGUAAAUUGGUUAAGAAGGAUUAAUGAUUUAAACGACCUGUUACAUGAGGAUCACCCAUGUU			0.0452 µM	0.0352 µM
AAGAAAGUAUUGCGAGGGUAGGAGCAGGAUAUCCCAUUGGCCCUCACAUGAGGAUCACCCAUGUGGGAGAAGGGCUAUUACGUU	0.00651 µM	0.0132 µM		
AAUGCCAACGAAGGAUAUACAAACAUGAGGAUCACCCAUGUGUCUUUCGUGUAACUGGAAUUCGGGUAGAAGGUCGUUGACAUA	0.0242 µM	0.0232 µM		
